Published values pooled from the literature.
Each line is one published result; the experiments were not run side by side.
CYP2E1: Cytochrome P450 2E1 (CYP2E1, Homo sapiens, UniProt P05181)

For `Nn1nnc2ccccc21`, the IC50 was 37.7 µM (CYP2E1; enzyme activity, inhibitor, HPLC).
With `Cc1csc2c(=O)n(O)c(=O)[nH]c12` the viability was 122% (HFF; cell growth or viability, MTS; 10 µM, 7 days).
`CCN(CC)C(=S)S` has an inhibition of 75% (CYP2E1; enzyme activity, inhibitor; human, liver microsomes; 50 µM).
With `O=c1[nH]c2cc(-c3ccc(F)cc3)sc2c(=O)n1O` the viability was 61% (HFF; cell growth or viability, MTS; 10 µM, 7 days).
The tracer uptake of `Cn1ccc(COc2cnc(C(N)=O)cc2-c2ccc(O[11CH3])cc2F)n1` is reported as 2.61 %ID/g (male mouse, lung; intravenous, 2.5 MBq, 5 min).
For `CCN(CC)C(=O)[C@@]1(c2ccccc2)C[C@H]1CN`, the Cmax was 5020 ng/mL (male cynomolgus monkey, plasma; oral, 30 mg/kg).
For `CC1COc2ccccc2N1C(=O)C(Cl)Cl` (stereo not shown), the microsomal CLint was 900 µL/min/mg (metabolic stability; male monkey, liver microsomes; 5 µM, pH 7.4).
`O=C(CCCCCCC(=O)Nc1ccc(CC[18F])cc1)NO` gave a tracer uptake of 1 %ID/g (male nude mouse, stomach; intravenous, 2 h, tumour-bearing).
`O=c1[nH]c2sc3c(c2c(=O)n1O)CCNC3` gave a viability of 107% (HFF; cell growth or viability, MTS; 10 µM, 7 days).
The CC50 of `CCN(CC)C(=O)CN1C(=O)Cc2c([nH]c3ccc(Br)cc23)-c2ccc(Cl)cc21` is reported as no less than 100 µM (J774; cell growth or viability, WST-1; 24 h).
For `CCc1cc(/C(C)=N/OCc2ccc(C3CCCCC3)c(C(F)(F)F)c2)ccc1CN1CC(C(=O)O)C1`, the inhibition was 32.6% (CYP2E1; enzyme activity, inhibitor; human, liver microsomes; 100 µM, 20 min).
`O=c1[nH]c2sc3c(c2c(=O)n1O)CCN(Cc1ccccc1)C3` gave a viability of 104% (HFF; cell growth or viability, MTS; 10 µM, 7 days).
`O=C(CN1C(=O)Cc2c([nH]c3ccc(Br)cc23)-c2ccc(Cl)cc21)N1CCNCC1` has a CC50 of no more than 10 µM (J774; cell growth or viability, WST-1; 24 h).
The tracer uptake of `Nc1ccc(C=Cc2ccc([125I])cc2)cc1` is reported as 1.12 %ID/g (Swiss mouse, brain; intravenous, 5 µCi, 2 h).
For `CN(C)C(=O)CN1C(=O)Cc2c([nH]c3ccc(Br)cc23)-c2ccc(Cl)cc21`, the CC50 was no less than 100 µM (J774; cell growth or viability, WST-1; 24 h).
`O=c1[nH]c2cc(-c3ccccc3)sc2c(=O)n1O` has a viability of 85% (HFF; cell growth or viability, MTS; 10 µM, 7 days).
